The sample as a whole holds a higher share of hits than the screen did.
T cruzi inh – blocks replication of Trypanosoma cruzi; T. cruzi beta-gal in NIH3T3, luminescence, 90 h; inhibition, % (no concentration beside the values); 1.4% of 300,000 active; AID 1885;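 active = mean inhibition across valid replicates above about 55%, limit read from the data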;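 also: signal also drops with host cell toxicity which is not excluded here; higher percent means less beta-gal luminescence so fewer parasites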
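Read-out: Parasite load inhibition, % | Test system: Mouse NIH/3T3 fibroblasts infected with β-gal-expressing T. cruzi Tulahuen C4 | Amount: 5,000 cells/well | Medium: DMEM, 2% fetal bovine serum | Signal: GalScreen β-gal luminescence, detergent lysis, 60 min | Timing: 3 h attach, ≥90 h co-culture | Also added: Tulahuen C4 trypomastigotes, 5000/well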
Redox H2O2 prof – compounds producing H2O2 with reducing agent – biochemical, NIH compound library profiling, artefact control for MLSCN library redox annotation, primary screen; DTT-dependent redox cycling H2O2, phenol red/HRP absorbance; 100% = 100 µM peroxide control, 0% = buffer; activation, % at 10 µM; 0.03% of 200,000 active; AID 878;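 active = activation of at least 50% relative to the plate's high and low controls in the primary single-dose screen; inactive = activation below 50%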;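 also: compound incubated with DTT at 0.8 mM final as the reducing agent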
MPTP block – blocks calcium-induced mitochondrial swelling; isolated mouse mitochondria, Ca2+ swelling absorbance, 30 min; 1.4% of 360,000 active; inhibition, % at 10 µM;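 active = inhibition of 50% or more, scaled per plate between neutral and stimulator controls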
Lmaj promast – inhibitors of Leishmania major promastigote growth. AID 1063. inhibition, % at 10 µM. Leishmania major promastigotes, resazurin fluorescence viability. 9% of 200,000 active; in the data active = inhibition above about 50%;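 also: promastigotes grown with compound for 44 hours at 28 °C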
Hep lipid drop – modulators of hepatic lipid droplet formation. AML12 mouse hepatocytes, oleate lipid droplets, BODIPY imaging. inhibition, % at 6.5 µM. 0.4% of 240,000 active. AID 1656;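 active = lipid droplet intensity inhibited by at least 50%, with more than 500 cells counted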
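System: AML12 hepatocytes (mouse). Probe or stimulus: oleic acid at 100 µM to induce lipid droplet formation. Times: overnight treatment with compound plus oleate. Detection: Image-based BODIPY and DAPI two-channel analysis. Evaluation: percent inhibition of filter-corrected integrated lipid droplet intensity per well.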
Rh123 counter – Rhodamine 123 counter-screen of mitochondrial pore hits | shares compounds with MPTP block | isolated mitochondria, membrane potential, Rhodamine 123 fluorescence | inhibition, % at 10 µM | 78% of 5,000 active | AID 624504; in the data active = inhibition above about 22%
MPTP abs DR – MPTP inhibition, dose response swelling confirmation | AID 651561 | isolated mitochondria swelling, absorbance | 58% of 780 active | IC50, µM | shares compounds with MPTP block; in the data active = IC50 below about 20 µM
MPTP counter DR – counter-screen for mitochondrial permeability transition pore inhibitors, dose response; shares compounds with MPTP block; isolated mitochondria counterscreen, fluorescence read-out; IC50, µM; 49% of 780 active; AID 651564; in the data active = IC50 below about 80 µM
A number is an active result.

Screening COC(=O)C(NC(=O)c1ccc(F)cc1)(Nc1ncc(S(=O)(=O)c2ccc([N+](=O)[O-])cc2)s1)C(F)(F)F (stereo not drawn) returned T cruzi inh inactive, Redox H2O2 prof inactive, MPTP block 90, Lmaj promast 58 and Rh123 counter 88.
For Cc1ccc(C2=C(O)C(=O)C(c3ccc(C)cc3)=C(O)C2=O)cc1 the results were MPTP block 56, Rh123 counter inactive, MPTP abs DR 14 and MPTP counter DR <2.5.
`COCC(=O)O[C@]1(CCN(C)CCCc2nc3ccccc3[nH]2)CCc2cc(F)ccc2[C@@H]1C(C)C` gave T cruzi inh inactive, MPTP block 93, Hep lipid drop inactive and Rh123 counter inactive.
CC/C(=N\Nc1ccc([N+](=O)[O-])cc1)c1ccccc1 was read as T cruzi inh inactive, Redox H2O2 prof inactive, MPTP block 65, Lmaj promast inactive, Hep lipid drop inactive and Rh123 counter 63.
COc1cccc(/C=N/NC(=S)NC2CC3CCC2C3)c1OC (stereo not drawn) was read as T cruzi inh inactive, MPTP block inactive and Hep lipid drop inactive.
`Cc1cc(NC(=O)CC2(CC(=O)O)CCCC2)n(C)n1` gave T cruzi inh inactive, MPTP block inactive and Hep lipid drop inactive.
Cn1nc(C(C)(C)C)cc1C(=O)NCc1ccc2c(c1)OCO2 was read as T cruzi inh inactive, MPTP block 101, Hep lipid drop inactive and Rh123 counter 105.
For CN1c2ccccc2C(O)=C(C(=S)Nc2ccc(F)c(Cl)c2)S1(=O)=O the results were T cruzi inh inactive, Redox H2O2 prof inactive, MPTP block 89, Lmaj promast inactive, Hep lipid drop inactive and Rh123 counter 72.
O=C(Nc1ccc([N+](=O)[O-])cc1)/C(=C/c1cccc([N+](=O)[O-])c1)NC(=O)C1CCCCC1 was read as T cruzi inh inactive, Redox H2O2 prof inactive, MPTP block 98, Lmaj promast inactive and Rh123 counter 75.
For O=C(Nc1ccccc1N1CCN(C(=O)c2ccccc2)CC1)c1cc(Br)ccc1Cl the results were T cruzi inh inactive, Redox H2O2 prof inactive, MPTP block inactive and Lmaj promast inactive.
Screening CC1CCCN(CCOCCOc2ccc(Cl)cc2Br)C1 (stereo not drawn) returned T cruzi inh inconclusive, Redox H2O2 prof inactive, MPTP block 59, Lmaj promast 98, Rh123 counter inactive, MPTP abs DR inactive and MPTP counter DR inactive.
Screening CC(=O)Nc1cccc(-c2cn3ccc(C)cc3n2)c1 returned T cruzi inh inactive, Redox H2O2 prof inactive, MPTP block inactive, Lmaj promast inactive and Hep lipid drop inactive.
Screening CCOC(=O)c1cnn(-c2ccc(F)cc2)c1N returned T cruzi inh inactive, Redox H2O2 prof inactive, MPTP block inactive, Lmaj promast inactive and Hep lipid drop inactive.
CCCNC(=O)[C@@H]1CCCN1C(=O)[C@@H]1Cc2ccccc2CN1 was read as T cruzi inh inactive, MPTP block inactive and Hep lipid drop inactive.
CN(CCOc1ccccc1Cl)Cc1ccccc1 was read as T cruzi inh inactive, MPTP block inactive and Hep lipid drop inactive.
COCc1cc(=O)n2[nH]c(-c3ccccc3)cc2n1 was read as T cruzi inh inactive, Redox H2O2 prof inactive, MPTP block inactive and Lmaj promast inactive.
CCOc1cc(CNCCO)cc(Br)c1OCc1ccccc1Cl was read as T cruzi inh inactive, Redox H2O2 prof inactive, MPTP block 82.2, Lmaj promast 99.7 and Rh123 counter 20.4.
CC1=CN2C(=N)/C(=C/c3ccc(Sc4ccc(Cl)cc4)o3)C(=O)N=C2S1 was read as T cruzi inh inactive, Redox H2O2 prof inactive, MPTP block 58, Lmaj promast inactive, Hep lipid drop inactive and Rh123 counter 41.
Screening CC(/C=N\NC(=O)Cn1c(C)nc2ccccc21)=C\c1ccccc1 returned T cruzi inh inactive, Redox H2O2 prof inactive, MPTP block 54, Lmaj promast inactive and Rh123 counter 65.
Screening COc1ccc(C(=O)Nc2sc(C)c(-c3ccccc3)c2C#N)cc1OC returned T cruzi inh inactive, Redox H2O2 prof inactive, MPTP block inactive, Lmaj promast inactive and Hep lipid drop inactive.
Screening COc1ccc(C(=O)c2c(-c3cccc(C)c3)oc3ccc(N4CCOCC4)cc23)cn1 returned T cruzi inh inactive and MPTP block inactive.
Screening CN1/C(=C/C=C(C#N)C#N)C(C)(C)c2ccccc21 returned T cruzi inh inactive, Redox H2O2 prof inactive, MPTP block inactive, Lmaj promast inactive and Hep lipid drop inactive.
For Cc1ccc(NC(=O)COc2cccc(/C=C3\SC(=S)N(CCC(=O)O)C3=O)c2)cc1Cl the results were T cruzi inh inactive, MPTP block 51, Hep lipid drop inactive and Rh123 counter 26.
`O=C(CCN1C(=O)/C(=C/c2cccc(Br)c2)SC1=S)Nc1cccnc1` gave T cruzi inh inactive, Redox H2O2 prof inactive, MPTP block 52, Lmaj promast inactive, Hep lipid drop inactive, Rh123 counter inactive, MPTP abs DR inactive and MPTP counter DR 20.
Cc1ccc2nc(-c3ccc(NS(=O)(=O)c4ccc(F)c(F)c4)cc3)sc2c1 was read as T cruzi inh inactive, Redox H2O2 prof inactive, MPTP block 60, Lmaj promast inactive, Hep lipid drop inactive and Rh123 counter 71.
Screening Cc1ccc(S(=O)(=O)N/N=C2/CC(c3ccccc3)Oc3ccccc32)cc1[N+](=O)[O-] (stereo not drawn) returned T cruzi inh inactive, Redox H2O2 prof inactive, MPTP block 78, Lmaj promast inactive and Rh123 counter 76.
`c1ccc(SCc2cn(C[C@H]3CC[C@@H]([C@@H]4CC[C@H](Cn5cc(CSc6ccccc6)nn5)O4)O3)nn2)cc1` gave T cruzi inh inactive, MPTP block inactive and Hep lipid drop inactive.
For O=C(CSc1nc2ccccc2o1)Nc1nc2ccccc2s1 the results were T cruzi inh inactive, Redox H2O2 prof inactive, MPTP block inactive and Lmaj promast inactive.
Screening COc1ccc(CCNc2c(C)c(C)nc3ncnn23)cc1 returned T cruzi inh inactive, Redox H2O2 prof inactive, MPTP block 74.5, Lmaj promast inactive and Rh123 counter 82.5.
Screening CC(=O)C1=C(C)Nc2ncnn2C1c1cccc(Br)c1 (stereo not drawn) returned T cruzi inh inactive and MPTP block inactive.
For COC(=O)[C@@]1(Cc2ccc(OC)cc2)[C@H]2c3cc(C(=O)N4CCCC4)n(CCO)c3C[C@H]2CN1C(=O)c1ccccc1 the results were Redox H2O2 prof inactive, Lmaj promast inactive and Hep lipid drop inactive.
Screening N#Cc1c(NC(=S)NC(=O)c2ccccc2)sc2c1CCCC2 returned T cruzi inh inactive, Redox H2O2 prof inactive, MPTP block 86, Lmaj promast inactive, Hep lipid drop inactive, Rh123 counter inactive, MPTP abs DR inactive and MPTP counter DR 6.7.
For CCOP(=O)(OCC)C(NC(=O)Nc1ccc(Cl)c(Cl)c1)c1ccccc1 (stereo not drawn) the results were T cruzi inh inactive, Redox H2O2 prof inactive, MPTP block 60, Lmaj promast inactive, Hep lipid drop inactive and Rh123 counter 56.
